Data on 2 molecules can be found in ChEMBL document CHEMBL4004830 (J Med Chem, 2017).

The term IC50 denotes the concentration that gives 50% inhibition. One may read the Papp A→B as how fast a substance crosses the layer from the apical side. One may read the Cmax as the maximum level reached in the sampled fluid or tissue. As a reminder, the bioavailability is dose-corrected exposure relative to a reference, in per cent. Read a low bioavailability as little systemic uptake. The term AUC(0-t) denotes exposure summed from dosing to a finite time, without extrapolation to infinity. For orientation: half-life means the time in which the quantity being followed falls by half. Read a low half-life as rapid decline.

The source made the active and inactive calls. The calls are words filed in the database; no cut-off is given here.

Data set [1] relates to MV4-11. The experiment in a line: Cell cycle arrest in human MV4-11 cells assessed as accumulation at S phase at 0.04 uM after 24 hrs by propidium iodide staining based flow cytometry (reference value: 19.07%). The class given is functional. On the technique in general: In flow cytometry, cells or beads pass a laser one at a time.
The subject of data set [2] is MV4-11. The experiment in a line: Cell cycle arrest in human MV4-11 cells assessed as accumulation at S phase at 0.20 uM after 24 hrs by propidium iodide staining based flow cytometry (reference value: 19.07%). The class given is functional.
Data set [3] concerns MV4-11. The experiment in a line: Cell cycle arrest in human MV4-11 cells assessed as accumulation at G2/M phase at 0.20 uM after 24 hrs by propidium iodide staining based flow cytometry (reference value: 17.94%). The format is functional.
For data set [4], the system named is MV4-11. The experiment in a line: Cell cycle arrest in human MV4-11 cells assessed as accumulation at sub-G1 phase at 0.40 uM after 24 hrs by propidium iodide staining based flow cytometry (reference value: 1.99%). The class given is functional.
The test system of data set [5] is MV4-11. The experiment in a line: Cell cycle arrest in human MV4-11 cells assessed as accumulation at S phase at 0.40 uM after 24 hrs by propidium iodide staining based flow cytometry (reference value: 19.07%). The class given is functional.
For data set [6], the system named is MV4-11. The experiment in a line: Cell cycle arrest in human MV4-11 cells assessed as accumulation at G2/M phase at 0.40 uM after 24 hrs by propidium iodide staining based flow cytometry (reference value: 17.94%). The format is functional.
The subject of data set [7] is MV4-11. The experiment in a line: Effect on total Rb protein levels in human MV4-11 cells at GI50 after 12 to 24 hrs by Western blot analysis. The class given is cell-based. Summed up: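 MV4-11 cells were treated for 12 or 24 h, then analysed by Western blot for Rb, including phospho-Ser780. β-Actin served as the loading control. Data are representative of two independent experiments.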
In general terms: Immunoblotting shows a protein as a band on a membrane.

The target in data set [8] is Serine/threonine-protein kinase 16 (Homo sapiens) (UniProt O75716). The experiment in a line: Inhibition of human STK16 (11 to 305 amino acid residues) expressed in bacterial expression system at 1 uM in presence of [gamma-33P]-ATP […]. Summed up:
(§1)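 Broad kinome panel of 369 kinases screened at 1 µM test concentration.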

The target in data set [9] is CDK6/cyclin D3 (Homo sapiens, UniProt Q00534). The experiment in a line: Inhibition of CDK6/cyclin D3 (unknown origin) in presence of [gamma-33P]-ATP […]. The format is protein-complex assay. The following applies: read-out: Ki(app).
Data set [10] concerns the target Cyclin-dependent kinase 1/cyclin B1 (Homo sapiens) (UniProt P06493+P14635). The experiment in a line: Inhibition of CDK1/cyclin B (unknown origin) in presence of [gamma-33P]-ATP […]. The format is protein-complex assay.
Data set [11] has as its target CDK9/cyclin T1 (Homo sapiens, UniProt P50750). The experiment in a line: Inhibition of CDK9/cyclin T1 (unknown origin) in presence of [gamma-33P]-ATP […]. The format is protein-complex assay. Particulars: read-out: Ki(app).
The species named for data set [12] is Homo sapiens. The experiment in a line: Selectivity ratio of Ki for CDK2/cyclin A (unknown origin) to Ki for CDK6/cyclin D3 (unknown origin). An outline of the steps: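 Apparent Ki for each CDK–cyclin complex (CDK4–cyclin D1, CDK6–cyclin D3, CDK2–cyclin A) calculated from the half-maximal inhibition (IC50) and that kinase's Km(ATP). The selectivity ratio is the CDK2 Ki divided by the CDK4 or CDK6 Ki.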

Data set [13] concerns the target Cytochrome P450 3A4 (Homo sapiens, UniProt P08684). The experiment in a line: Inhibition of CYP3A4 in human liver microsomes using midazolam as substrate in presence of NADPH. The class given is ADME. An outline of the steps: (§2)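 Human liver microsomes with NADPH and isoform-specific probe substrate (midazolam CYP3A4, dextromethorphan CYP2D6, ethoxyresorufin CYP1A, tolbutamide CYP2C9, mephenytoin CYP2C19); IC50 reported in µM.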
A general note: Microsomes from liver hold many membrane-bound enzymes, among them those of drug oxidation.

Data set [14] deals with Cytochrome P450 2C9 (Homo sapiens, UniProt P11712). The experiment in a line: Inhibition of CYP2C9 in human liver microsomes using tolbutamide as substrate in presence of NADPH. The class given is ADME. Summed up:
as §2

Data set [15] deals with Cytochrome P450 2C19 (Homo sapiens, UniProt P33261). The experiment in a line: Inhibition of CYP2C19 in human liver microsomes using mephenytoin as substrate in presence of NADPH. The class given is ADME. An outline of the steps: as §2
The target in data set [16] is Voltage-gated inwardly rectifying potassium channel KCNH2 (Homo sapiens, UniProt Q12809). The experiment in a line: Inhibition of human ERG expressed in CHO cells by patch clamp electrophysiology. The class given is cell-based. An outline of the steps: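 Cardiac toxicity assay in CHO cells expressing hERG; IC50 determined.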
A short description of data set [17]: Apparent permeability co-efficient from apical to basolateral side in human Caco2 cells. The format is ADME, cell-based. Particulars: Caco-2. Summed up:
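Caco-2 monolayer assay measuring the apparent permeability coefficient (P_app, 10^-6 cm/s) in the A→B and B→A directions. Efflux ratio is the mean P_app B-A divided by the mean P_app A-B.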

The nature of data set [18]: Cmax in albino Wistar rat at 5 mg/kg, iv up to 24 hrs by LC-MS/MS analysis. The format is ADME, organism-based. The arrangement: dose 5 mg/kg, route intravenous. Particulars: in vivo.
The nature of data set [19]: Oral bioavailability in albino Wistar rat at 20 mg/kg measured up to 24 hrs by LC-MS/MS analysis. Particulars: in vivo. The class given is ADME, organism-based. An outline of the steps: (§3)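 Single-dose pharmacokinetics in male animals: albino Wistar rats given 5 mg/kg IV or 20 mg/kg PO, and BALB/c mice given 2 mg/kg IV or 10 mg/kg PO.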
Data set [20] in a line: Volume of distribution at steady state in BALB/c mouse at 2 mg/kg, iv up to 24 hrs by LC-MS/MS analysis. The class given is ADME, organism-based. The following applies: in vivo, read-out: Vdss. Summed up:
as §3

The nature of data set [21]: Cmax in BALB/c mouse at 2 mg/kg, iv up to 24 hrs by LC-MS/MS analysis. The format is ADME, organism-based. The arrangement: dose 2 mg/kg, route intravenous. The following applies: in vivo.
The nature of data set [22]: AUC (0 to t) in BALB/c mouse at 10 mg/kg administered via oral gavage measured up to 24 hrs by LC-MS/MS analysis. The format is ADME, organism-based. Particulars: in vivo. The arrangement: dose 10 mg/kg, time < 24 hr, route oral.
Data set [23] is described as follows: Half life in BALB/c mouse at 10 mg/kg administered via oral gavage measured up to 24 hrs by LC-MS/MS analysis. The format is ADME, organism-based. Particulars: in vivo. Summed up: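 Single-dose pharmacokinetics in male BALB/c mice, 2 mg/kg IV or 10 mg/kg PO.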
In data set [24] the test system is Mus musculus. The experiment in a line: Toxicity in nude BALB/c mouse assessed as overt toxicity at 20 to 100 mg/kg, po qd measured up to 14 days post dose. The format is organism-based. The following applies: in vivo, 336 h.
Data set [25] deals with MV4-11. The experiment in a line: Antitumor activity against human MV4-11 cells xenografted in nude BALB/c mouse assessed as tumor growth inhibition at 100 mg/kg, po qd administered for 33 consecutive days and left untreated for another 50 days. The format is functional, organism-based.
The test system of data set [26] is MV4-11. The experiment in a line: Antitumor activity against human MV4-11 cells xenografted in nude BALB/c mouse assessed as median survival time at 100 mg/kg, po qd administered for 33 consecutive days and left untreated for another 50 days (reference value: 33 days). The class given is functional.
Data set [27] has as its system Mus musculus. The experiment in a line: Toxicity in nude BALB/c mouse xenografted with human MV4-11 cells assessed as body weight loss at 100 mg/kg, po qd for 33 consecutive days and left untreated for another 50 days. The format is organism-based. The following applies: in vivo, 1200 h.
Data set [28] has as its target LIM domain kinase 1 (Homo sapiens) (UniProt P53667). The experiment in a line: Inhibition of full-length human LIMK1 (1 to 647 amino acid residues) expressed in bacterial expression system at 1 uM in presence of [gamma-33P]-ATP […]. Summed up:
as §1

The target of data set [29] is Dual specificity tyrosine-phosphorylation-regulated kinase 2 (Homo sapiens) (UniProt Q92630). The experiment in a line: Inhibition of full-length human DYRK2 (1 to 528 amino acid residues) expressed in mammalian expression system at 1 uM in presence of [gamma-33P]-ATP […]. Summed up:
as §1

Chain of Cyclin-dependent kinase 1/cyclin B1 (Homo sapiens) (P06493 whole entry, looked up): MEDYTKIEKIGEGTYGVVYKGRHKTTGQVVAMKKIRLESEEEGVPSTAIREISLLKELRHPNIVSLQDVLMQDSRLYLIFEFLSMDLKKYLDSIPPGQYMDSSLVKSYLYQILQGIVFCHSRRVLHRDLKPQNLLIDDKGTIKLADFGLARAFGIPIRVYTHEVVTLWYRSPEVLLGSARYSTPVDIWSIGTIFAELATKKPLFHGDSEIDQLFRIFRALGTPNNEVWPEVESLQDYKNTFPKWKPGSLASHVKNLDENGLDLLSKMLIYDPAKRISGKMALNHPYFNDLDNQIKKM
Chain of Cyclin-dependent kinase 1/cyclin B1 (Homo sapiens) (P14635 whole entry, looked up): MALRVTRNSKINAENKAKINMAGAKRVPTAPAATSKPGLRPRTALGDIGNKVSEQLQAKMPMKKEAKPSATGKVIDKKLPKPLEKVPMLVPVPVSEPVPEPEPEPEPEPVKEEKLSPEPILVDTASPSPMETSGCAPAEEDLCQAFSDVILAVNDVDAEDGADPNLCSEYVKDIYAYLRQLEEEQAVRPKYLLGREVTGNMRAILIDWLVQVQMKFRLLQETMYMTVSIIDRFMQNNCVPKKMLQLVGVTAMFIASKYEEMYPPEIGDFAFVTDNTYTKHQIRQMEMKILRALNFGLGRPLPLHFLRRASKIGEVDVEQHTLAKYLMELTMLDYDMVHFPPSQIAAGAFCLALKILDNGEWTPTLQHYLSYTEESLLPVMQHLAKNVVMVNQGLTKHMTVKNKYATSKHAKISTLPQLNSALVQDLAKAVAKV
Chain of Serine/threonine-protein kinase 16 (Homo sapiens) (O75716 whole entry, the tested form may be a part): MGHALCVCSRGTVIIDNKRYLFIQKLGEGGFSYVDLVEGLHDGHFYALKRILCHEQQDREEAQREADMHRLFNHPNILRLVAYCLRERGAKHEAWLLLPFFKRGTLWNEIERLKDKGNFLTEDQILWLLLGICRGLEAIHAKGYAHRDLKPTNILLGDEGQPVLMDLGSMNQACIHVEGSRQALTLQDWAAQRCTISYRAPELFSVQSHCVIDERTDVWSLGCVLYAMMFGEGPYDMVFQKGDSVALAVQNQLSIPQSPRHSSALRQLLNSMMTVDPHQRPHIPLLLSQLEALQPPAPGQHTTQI
Chain of Cytochrome P450 2C9 (P11712 whole entry): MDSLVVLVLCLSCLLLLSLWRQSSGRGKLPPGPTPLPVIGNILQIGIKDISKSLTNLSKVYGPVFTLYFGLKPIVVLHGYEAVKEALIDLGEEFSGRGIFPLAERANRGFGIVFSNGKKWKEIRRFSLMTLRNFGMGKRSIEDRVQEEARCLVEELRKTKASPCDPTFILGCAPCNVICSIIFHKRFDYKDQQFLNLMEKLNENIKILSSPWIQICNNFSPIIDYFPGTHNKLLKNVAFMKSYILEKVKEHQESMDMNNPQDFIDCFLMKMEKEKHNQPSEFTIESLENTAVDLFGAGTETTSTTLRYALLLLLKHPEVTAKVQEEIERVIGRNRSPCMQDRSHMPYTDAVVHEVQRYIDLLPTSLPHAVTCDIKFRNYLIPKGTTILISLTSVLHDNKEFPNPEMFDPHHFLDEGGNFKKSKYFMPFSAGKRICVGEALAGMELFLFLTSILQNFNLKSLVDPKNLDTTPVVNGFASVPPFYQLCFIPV
Chain of CDK6/cyclin D3 (P30281 whole entry): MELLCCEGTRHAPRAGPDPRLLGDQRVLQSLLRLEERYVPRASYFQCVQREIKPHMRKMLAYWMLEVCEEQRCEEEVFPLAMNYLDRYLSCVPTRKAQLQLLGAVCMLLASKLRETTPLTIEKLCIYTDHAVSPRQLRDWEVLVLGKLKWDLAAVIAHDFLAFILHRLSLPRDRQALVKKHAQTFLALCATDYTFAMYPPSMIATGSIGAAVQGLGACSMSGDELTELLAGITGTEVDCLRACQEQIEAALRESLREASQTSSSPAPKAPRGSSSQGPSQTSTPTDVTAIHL
Chain of CDK6/cyclin D3 (Q00534 whole entry): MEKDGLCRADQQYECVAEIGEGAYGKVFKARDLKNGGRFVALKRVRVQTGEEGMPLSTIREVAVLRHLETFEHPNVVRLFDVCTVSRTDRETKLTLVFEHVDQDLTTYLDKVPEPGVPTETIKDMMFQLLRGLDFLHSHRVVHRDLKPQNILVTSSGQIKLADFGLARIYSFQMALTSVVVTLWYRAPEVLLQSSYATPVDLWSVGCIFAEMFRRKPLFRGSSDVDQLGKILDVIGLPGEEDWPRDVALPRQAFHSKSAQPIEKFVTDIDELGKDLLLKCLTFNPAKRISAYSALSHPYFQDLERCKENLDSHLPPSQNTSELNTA
Chain of Dual specificity tyrosine-phosphorylation-regulated kinase 2 (Homo sapiens) (Q92630 whole entry, the tested form may be a part): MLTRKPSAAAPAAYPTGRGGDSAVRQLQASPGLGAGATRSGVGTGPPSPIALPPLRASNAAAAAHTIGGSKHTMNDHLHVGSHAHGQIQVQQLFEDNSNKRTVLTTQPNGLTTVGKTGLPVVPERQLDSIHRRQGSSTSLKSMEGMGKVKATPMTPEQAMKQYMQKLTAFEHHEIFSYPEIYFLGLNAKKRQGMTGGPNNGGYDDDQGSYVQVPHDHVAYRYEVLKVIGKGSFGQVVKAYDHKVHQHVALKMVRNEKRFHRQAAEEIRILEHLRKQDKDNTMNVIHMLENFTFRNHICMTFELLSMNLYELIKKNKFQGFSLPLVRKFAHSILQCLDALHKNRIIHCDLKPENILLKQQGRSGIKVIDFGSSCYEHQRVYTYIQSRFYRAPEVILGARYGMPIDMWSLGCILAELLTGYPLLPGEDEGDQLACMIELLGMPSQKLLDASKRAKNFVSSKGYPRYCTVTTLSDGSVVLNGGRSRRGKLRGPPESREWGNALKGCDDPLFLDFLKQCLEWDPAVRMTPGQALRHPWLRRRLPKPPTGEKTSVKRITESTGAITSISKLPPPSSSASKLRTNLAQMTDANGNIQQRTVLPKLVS
Chain of Cytochrome P450 3A4 (P08684 whole entry, canonical isoform): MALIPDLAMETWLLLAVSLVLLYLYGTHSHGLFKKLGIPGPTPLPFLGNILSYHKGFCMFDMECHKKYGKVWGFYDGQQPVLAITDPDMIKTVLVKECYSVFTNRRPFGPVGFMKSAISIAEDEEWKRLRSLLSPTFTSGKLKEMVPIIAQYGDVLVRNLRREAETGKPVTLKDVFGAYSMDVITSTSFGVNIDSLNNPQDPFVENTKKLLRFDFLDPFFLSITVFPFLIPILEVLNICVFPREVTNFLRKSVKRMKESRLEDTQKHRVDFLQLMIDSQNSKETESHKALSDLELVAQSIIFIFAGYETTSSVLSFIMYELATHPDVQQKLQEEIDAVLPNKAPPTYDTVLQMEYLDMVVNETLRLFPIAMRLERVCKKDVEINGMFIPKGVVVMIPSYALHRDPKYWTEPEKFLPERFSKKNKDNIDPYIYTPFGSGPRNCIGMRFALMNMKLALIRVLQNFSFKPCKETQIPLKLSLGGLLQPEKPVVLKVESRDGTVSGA
Chain of Cytochrome P450 2C19 (P33261 whole entry): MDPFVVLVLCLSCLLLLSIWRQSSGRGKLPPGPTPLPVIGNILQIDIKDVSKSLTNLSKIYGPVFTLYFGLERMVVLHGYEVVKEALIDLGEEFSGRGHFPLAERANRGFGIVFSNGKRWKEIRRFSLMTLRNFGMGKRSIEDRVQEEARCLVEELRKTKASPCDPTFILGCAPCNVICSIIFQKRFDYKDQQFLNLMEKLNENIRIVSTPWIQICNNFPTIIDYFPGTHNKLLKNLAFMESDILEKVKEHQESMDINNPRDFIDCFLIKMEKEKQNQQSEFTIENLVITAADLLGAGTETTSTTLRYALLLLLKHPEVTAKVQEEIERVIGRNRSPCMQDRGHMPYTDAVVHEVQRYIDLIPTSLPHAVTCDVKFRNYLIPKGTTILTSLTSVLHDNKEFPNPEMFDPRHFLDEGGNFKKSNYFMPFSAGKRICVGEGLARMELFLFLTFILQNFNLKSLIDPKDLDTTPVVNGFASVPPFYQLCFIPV
Chain of Voltage-gated inwardly rectifying potassium channel KCNH2 (Q12809 whole entry): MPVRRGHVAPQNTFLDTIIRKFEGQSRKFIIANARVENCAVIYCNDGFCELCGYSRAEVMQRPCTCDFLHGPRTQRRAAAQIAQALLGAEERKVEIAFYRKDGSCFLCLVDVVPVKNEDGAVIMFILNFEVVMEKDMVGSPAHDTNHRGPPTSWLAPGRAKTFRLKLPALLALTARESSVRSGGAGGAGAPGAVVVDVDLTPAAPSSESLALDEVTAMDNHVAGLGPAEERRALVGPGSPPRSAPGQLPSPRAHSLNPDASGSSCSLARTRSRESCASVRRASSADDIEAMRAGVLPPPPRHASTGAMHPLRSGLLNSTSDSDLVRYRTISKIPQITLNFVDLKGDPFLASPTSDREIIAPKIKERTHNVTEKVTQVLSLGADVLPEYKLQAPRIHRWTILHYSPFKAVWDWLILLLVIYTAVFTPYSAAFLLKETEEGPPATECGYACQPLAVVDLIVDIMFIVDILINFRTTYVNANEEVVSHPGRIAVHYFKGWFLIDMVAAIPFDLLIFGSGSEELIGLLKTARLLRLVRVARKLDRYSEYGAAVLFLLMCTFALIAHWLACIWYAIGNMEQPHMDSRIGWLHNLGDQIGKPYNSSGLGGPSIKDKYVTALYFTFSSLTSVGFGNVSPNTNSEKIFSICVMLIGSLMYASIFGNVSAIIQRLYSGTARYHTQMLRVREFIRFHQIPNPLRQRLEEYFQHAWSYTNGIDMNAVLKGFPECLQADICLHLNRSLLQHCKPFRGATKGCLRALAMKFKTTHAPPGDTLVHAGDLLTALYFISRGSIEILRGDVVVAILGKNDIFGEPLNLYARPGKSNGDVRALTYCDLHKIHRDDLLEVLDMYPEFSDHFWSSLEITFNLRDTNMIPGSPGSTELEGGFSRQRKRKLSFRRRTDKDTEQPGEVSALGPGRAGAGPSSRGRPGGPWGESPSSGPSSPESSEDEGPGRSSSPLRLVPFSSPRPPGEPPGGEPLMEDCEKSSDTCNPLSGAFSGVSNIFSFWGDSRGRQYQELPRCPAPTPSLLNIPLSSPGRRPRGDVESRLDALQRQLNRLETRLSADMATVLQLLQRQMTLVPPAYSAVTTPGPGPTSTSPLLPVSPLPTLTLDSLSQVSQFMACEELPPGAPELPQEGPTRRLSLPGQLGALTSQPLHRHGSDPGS

`CC(=O)c1c(C)c2cnc(Nc3ccc(N4CCNCC4)cn3)nc2n(C2CCCC2)c1=O` [PALBOCICLIB]: the Activity was 15.52% in data set [1]; 9.33% in [2]; 5.74% in [3]; 2.93% in data set [4]; 6.02% in data set [5]; 5.69% in [6]. In data set [7], the Activity entry is recorded as “Toxic”.

In the case of `Cc1nc(NC2CCCC2)sc1-c1ccnc(Nc2ccc(N3CCOCC3)cn2)n1`, the inhibition result in data set [8], in data set [28] and in [29] was “Active” in each case. Further, the Ki in [9] is 30 nM; in [11] it was above 5 µM. Moreover, the “Ki(app)” value in data set [10] was “inactive”. Besides, the Ratio Ki in data set [12] is 156. Also, the IC50 was above 25 µM in [13], above 25 µM in data set [14], above 25 µM in data set [15] and above 10 µM in data set [16]. Moreover, the Papp A→B in [17] is 10.1 ×10⁻⁶ cm/s. Further, the values for the Cmax in data set [18] and in [21] were 38.8 µM and 2300 nM, respectively. Besides, the bioavailability in data set [19] fell in the range of 25.1 to 27%. Besides, in data set [20], the Vd is 5.6 L/kg. The molecule further displayed an exposure AUC(0-t) at 24 h in [22] of 5.9 µM·h. In addition, the half-life in data set [23] was 300 min. Moreover, the Activity result in data set [24] and in data set [27] was “Non-Toxic” each time. The TGI result in [25] was “Active”. Further, the MST in data set [26] is 55 days.
